Values belong to the compound of their own block, whether it stands above or below them.
Legend:
[1] = biological target: Cytochrome P450 3A4 (Homo sapiens, UniProt P08684); assay: Inhibition of CYP3A4 using testosterone as substrate in human liver microsome for 20 mins by HPLC analysis; assay type: ADME, microsomes
How it was run: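 CYP3A4 inhibition measured in human liver microsomes; IC50 is the average of at least two replicates.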

[2] = biological target: T1, Renin (Homo sapiens, UniProt P00797); assay: Inhibition of human recombinant renin using DABCYL-gamma-Abu-Ile-His-Pro-Phe-His-Leu-Val-Ile-His-Thr-EDANS as substrate for 60 mins by fluorimetry
T1 sequence (P00797 whole entry): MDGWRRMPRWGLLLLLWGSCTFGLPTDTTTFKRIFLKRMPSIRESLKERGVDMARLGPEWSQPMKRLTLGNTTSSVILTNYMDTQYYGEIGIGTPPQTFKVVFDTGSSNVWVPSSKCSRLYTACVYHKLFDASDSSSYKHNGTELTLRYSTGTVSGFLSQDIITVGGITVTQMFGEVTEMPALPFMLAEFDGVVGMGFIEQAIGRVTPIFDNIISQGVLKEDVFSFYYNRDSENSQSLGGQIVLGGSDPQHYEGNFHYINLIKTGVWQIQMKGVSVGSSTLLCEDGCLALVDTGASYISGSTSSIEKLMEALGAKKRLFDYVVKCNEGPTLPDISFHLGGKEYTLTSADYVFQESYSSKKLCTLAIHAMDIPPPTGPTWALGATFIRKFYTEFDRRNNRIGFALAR
How it was run: (§1)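 Purified recombinant human renin measured in buffer; each value is the average of at least two replicates.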

[3] = biological target: T1, Renin; assay: Inhibition of human recombinant renin using H-Asp-Arg-Val-Tyr-Ile-His-Pro-Phe-His-Leu-Val-Ile-His-Asn-OH as substrate assessed as formation of angiotensin1 product after 2 hrs by competive radioimmunoassay; how it was run: as §1
[4] = biological target: T1, Renin; assay: Inhibition of renin in human plasma assessed as formation of angiotensin1 product after 90 mins by competitive radioimmunoassay
How it was run: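 IC50 for renin inhibition determined in the presence of human plasma; each value is the average of at least two replicates.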

[5] = AUC (0 to t) in rat at 8.2 mg/kg, po; assay type: ADME, organism-based; design: dose 8.2 mg/kg, route oral; conditions: plasma
How it was run: (§2)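 Compounds were dosed as fumarate salts in separate intravenous and oral arms. Oral AUC(0–t), IV half-life, IV clearance, Vss and oral bioavailability (F) were derived from the plasma levels.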

[6] = Half life in rat at 1.6 mg/kg, iv; assay type: ADME, organism-based; design: dose 1.6 mg/kg, route intravenous; conditions: in vivo; how it was run: as §2
[7] = Clearance in rat at 1.6 mg/kg, iv; assay type: ADME, organism-based; design: dose 1.6 mg/kg, route intravenous; conditions: in vivo; how it was run: as §2
[8] = Volume of distribution at steady state in rat at 1.6 mg/kg, iv and 8.2 mg/kg, po; assay type: ADME, organism-based; conditions: in vivo, read-out: Vdss; how it was run: as §2
[9] = Oral bioavailability in rat at 8.2 mg/kg; assay type: ADME, organism-based; conditions: in vivo; how it was run: as §2
[10] = Fraction unbound in dog plasma; assay type: ADME, cell-free, Canis lupus familiaris
[11] = Fraction unbound in cynomolgus monkey plasma; assay type: ADME, cell-free, Macaca fascicularis
[12] = test system: Salmonella typhimurium; assay: Mutagenicity against Salmonella typhimurium in the presence of S9-mix; assay type: toxicity, organism-based; conditions: salmonella enterica subsp. enterica serovar typhimurium
[13] = test system: Salmonella typhimurium; assay: Mutagenicity against Salmonella typhimurium in the absence of S9-mix; assay type: toxicity, organism-based; conditions: salmonella enterica subsp. enterica serovar typhimurium
[14] = test system: L5178Y; assay: Genotoxicity against TK-positive mouse L5178Y cells; assay type: toxicity, cell-based
[15] = test system: L5178Y; assay: Genotoxicity against TK-negative mouse L5178Y cells; assay type: toxicity, cell-based
[16] = AUC (0 to t) in cynomolgus monkey at 2 mg/kg, po; assay type: ADME, organism-based, Macaca fascicularis; design: dose 2 mg/kg, route oral; conditions: plasma; how it was run: as §2
[17] = AUC (0 to t) in dog at 1 mg/kg, po; assay type: ADME, organism-based, Canis lupus familiaris; design: dose 1 mg/kg, route oral; conditions: plasma; how it was run: as §2
[18] = Half life in rat at 2 mg/kg, iv; assay type: ADME, organism-based; design: dose 2 mg/kg, route intravenous; conditions: in vivo; how it was run: as §2
[19] = Half life in cynomolgus monkey at 1 mg/kg, iv; assay type: ADME, organism-based, Macaca fascicularis; design: dose 1 mg/kg, route intravenous; conditions: in vivo; how it was run: as §2
[20] = Half life in dog at 0.5 mg/kg, iv; assay type: ADME, organism-based, Canis lupus familiaris; design: dose 0.5 mg/kg, route intravenous; conditions: in vivo; how it was run: as §2
[21] = Clearance in rat at 2 mg/kg, iv; assay type: ADME, organism-based; design: dose 2 mg/kg, route intravenous; conditions: in vivo; how it was run: as §2
[22] = Clearance in cynomolgus monkey at 1 mg/kg, iv; assay type: ADME, organism-based, Macaca fascicularis; design: dose 1 mg/kg, route intravenous; conditions: in vivo; how it was run: as §2
[23] = Clearance in dog at 0.5 mg/kg, iv; assay type: ADME, organism-based, Canis lupus familiaris; design: dose 0.5 mg/kg, route intravenous; conditions: in vivo; how it was run: as §2
[24] = Volume of distribution at steady state in rat at 2 mg/kg, iv and 10 mg/kg, po; assay type: ADME, organism-based; conditions: in vivo, read-out: Vdss; how it was run: as §2
[25] = Volume of distribution at steady state in cynomolgus monkey at 1 mg/kg, iv and 2 mg/kg, po; assay type: ADME, organism-based, Macaca fascicularis; conditions: in vivo, read-out: Vdss; how it was run: as §2
[26] = Volume of distribution at steady state in dog at 0.5 mg/kg, iv and 1 mg/kg, po; assay type: ADME, organism-based, Canis lupus familiaris; conditions: in vivo, read-out: Vdss; how it was run: as §2
[27] = Oral bioavailability in cynomolgus monkey at 2 mg/kg; assay type: ADME, organism-based, Macaca fascicularis; conditions: in vivo; how it was run: as §2
[28] = Oral bioavailability in dog at 1 mg/kg; assay type: ADME, organism-based, Canis lupus familiaris; conditions: in vivo; how it was run: as §2
[29] = AUC (0 to t) in rat at 10 mg/kg, po; assay type: ADME, organism-based; design: dose 10 mg/kg, route oral; conditions: plasma; how it was run: as §2
[30] = Half life in dog at 1 mg/kg, iv; assay type: ADME, organism-based, Canis lupus familiaris; design: dose 1 mg/kg, route intravenous; conditions: in vivo
[31] = Clearance in dog at 1 mg/kg, iv; assay type: ADME, organism-based, Canis lupus familiaris; design: dose 1 mg/kg, route intravenous; conditions: in vivo
[32] = AUC (0 to t) in rat at 4 mg/kg, po; assay type: ADME, organism-based; design: dose 4 mg/kg, route oral; conditions: plasma; how it was run: as §2
[33] = Half life in rat at 0.8 mg/kg, iv; assay type: ADME, organism-based; design: dose 0.8 mg/kg, route intravenous; conditions: in vivo; how it was run: as §2
[34] = Clearance in rat at 0.8 mg/kg, iv; assay type: ADME, organism-based; design: dose 0.8 mg/kg, route intravenous; conditions: in vivo; how it was run: as §2
[35] = Volume of distribution at steady state in rat at 0.8 mg/kg, iv and 4 mg/kg, po; assay type: ADME, organism-based; conditions: in vivo, read-out: Vdss; how it was run: as §2
[36] = Oral bioavailability in rat at 4 mg/kg; assay type: ADME, organism-based; conditions: in vivo; how it was run: as §2

Sequence of Cytochrome P450 3A4 (P08684 whole entry): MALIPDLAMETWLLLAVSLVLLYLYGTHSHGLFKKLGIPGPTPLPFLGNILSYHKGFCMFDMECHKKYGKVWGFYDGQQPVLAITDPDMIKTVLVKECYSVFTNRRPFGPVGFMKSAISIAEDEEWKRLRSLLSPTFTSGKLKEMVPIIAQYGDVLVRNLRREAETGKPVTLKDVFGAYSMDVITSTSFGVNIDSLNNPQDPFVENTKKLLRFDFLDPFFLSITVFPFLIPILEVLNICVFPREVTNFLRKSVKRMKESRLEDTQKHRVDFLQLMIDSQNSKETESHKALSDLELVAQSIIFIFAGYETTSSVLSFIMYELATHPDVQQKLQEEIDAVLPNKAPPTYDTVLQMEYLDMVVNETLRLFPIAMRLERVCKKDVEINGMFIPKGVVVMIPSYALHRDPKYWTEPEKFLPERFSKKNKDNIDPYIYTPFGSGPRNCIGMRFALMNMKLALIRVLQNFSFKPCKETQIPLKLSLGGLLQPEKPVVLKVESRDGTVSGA

SMILES: CNC[C@H](CC1CCCCC1)NC(=O)N1CCC[C@@H]([C@@](O)(CCCCOC)c2cccc(Cl)c2F)C1.O=C(O)/C=C/C(=O)O
AUC(0-t) [5]: 226 ng·h/mL
half-life [6]: 954 min
clearance [7]: 30 mL/min/kg
Vd [8]: 16 L/kg
bioavailability [9]: 5.5%

SMILES: CN[C@H](CNC(=O)N1CCC[C@@H]([C@@H](OCCNC(=O)OC)c2cccc(Cl)c2)C1)C[C@H]1CCCOC1.O=C(O)/C=C/C(=O)O
AUC(0-t) [16]: 404 ng·h/mL
AUC(0-t) [17]: 484 ng·h/mL
half-life [18]: 438 min
half-life [19]: 738 min
half-life [20]: 594 min
clearance [21]: 128 mL/min/kg
clearance [22]: 29.6 mL/min/kg
clearance [23]: 12.9 mL/min/kg
Vd [24]: 38 L/kg
Vd [25]: 4.7 L/kg
Vd [26]: 4 L/kg
bioavailability [27]: 18%
bioavailability [28]: 41%

SMILES: COCCCOc1cc(C[C@@H](C[C@H](N)[C@@H](O)C[C@H](C(=O)NCC(C)(C)C(N)=O)C(C)C)C(C)C)ccc1OC.COCCCOc1cc(C[C@@H](C[C@H](N)[C@@H](O)C[C@H](C(=O)NCC(C)(C)C(N)=O)C(C)C)C(C)C)ccc1OC.O=C(O)/C=C/C(=O)O [ALISKIREN FUMARATE]
AUC(0-t) [29]: 21 ng·h/mL
AUC(0-t) [17]: 149 ng·h/mL
half-life [18]: 2380 min
half-life [19]: 882 min
half-life [30]: 978 min
clearance [22]: 2.5 mL/min/kg
clearance [31]: 11 mL/min/kg
bioavailability [27]: 1.4%
bioavailability [28]: 11%

SMILES: COCCCC[C@@](O)(c1cccc(Cl)c1F)[C@@H]1CCCN(C(=O)NC[C@@H](N)CC2CCCCC2)C1.O=C(O)/C=C/C(=O)O
AUC(0-t) [32]: 269 ng·h/mL
half-life [33]: 2.12 days
clearance [34]: 47 mL/min/kg
Vd [35]: 101 L/kg
bioavailability [36]: 29.5%

Second part, led by results:

IC50 [1]: 4.6 µM
SMILES: CNC[C@H](CC1CCCCC1)NC(=O)N1CCC[C@@H]([C@@H](OCCNC(=O)OC)c2cccc(Cl)c2)C1

IC50 [2]: 6.2 nM
IC50 [3]: 1.7 nM
IC50 [4]: 13.1 nM
IC50 [1]: > 30 µM
SMILES: CNC[C@H](CC1CCOCC1)NC(=O)N1CCC[C@@H]([C@@H](OCCNC(=O)OC)c2cccc(Cl)c2)C1

IC50 [2]: 0.47 nM
IC50 [3]: 0.3 nM
IC50 [4]: 1.1 nM
fraction unbound [10]: 0.22
fraction unbound [11]: 0.29
SMILES: CN[C@H](CNC(=O)N1CCC[C@@H]([C@@H](OCCNC(=O)OC)c2cccc(Cl)c2)C1)C[C@H]1CCCOC1 [VTP-27999]
Activity [12]: Non-toxic
Activity [13]: Non-toxic
Activity [14]: Non-toxic
Activity [15]: Non-toxic

IC50 [2]: 0.56 nM
IC50 [3]: 0.42 nM
IC50 [4]: 0.48 nM
IC50 [1]: 28 µM
SMILES: CNC[C@H](C[C@H]1CCCOC1)NC(=O)N1CCC[C@@H]([C@@H](OCCNC(=O)OC)c2cccc(Cl)c2)C1
